# SKN-1 block = blocks SKN-1 activity in C. elegans | C. elegans VP596 Pgst-4::GFP/RFP ratio, acrylamide-induced, 24 h | inhibition, % at 21.8 µM | 360,000 compounds, 0.49% hits;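 active means interference check ratio from 0.5 to 1.5 plus GFP to RFP signal ratio inhibition reaching or exceeding a fixed threshold, cut at about 30% in these data, passing the limit was not always enough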
# NR2E3 ag-1 = agonists of human nuclear receptor NR2E3. AID 2300. 320,000 compounds, 0.12% hits. GST-NR2E3/biotin-RetCOR TR-FRET, 1536-well. Q9Y5X4. inhibition of corepressor binding, % at 4.78 µM;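 active means percent inhibition above the cutoff of mean plus 3 SD of all tested compounds, set per screening campaign, cut at about 20% in these data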;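 further: 0% = DMSO wells and 100% = biotin wells as full block of FRET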
#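 Assay system: NR2E3–RetCOR corepressor complex. Quantity: 1.35 nM GST-NR2E3. Buffer or medium: pH 7.5 Tris-based buffer. Reagent: biotinylated RetCOR corepressor at 7 nM final. Schedule: 5 h at 4 °C. Detection: TR-FRET, emission read at 617 and 671 nm. Replicates: one well per compound, singlicate testing.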
# MT1-MMP act inh = inhibitors of human MT1-MMP activation | P50281 | HT1080 RFP-PRO-GFP cells, GFP/RFP ratio fluorescence, overnight; percent of plate control window, DMSO zero | GFP/RFP ratio change, % at 20 µM | 360,000 compounds, 0.061% hits;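 active means GFP/RFP ratio change of at least 30% with cell ATP level not reduced by more than half and red fluorescence within 50% of control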
#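 Assay system – RFP-PRO-GFP reporter HT1080 cells · Compound dosing – single dose of 20 µM compound, 1% DMSO final · Incubation – overnight compound exposure at 37 °C · Measure – GFP/RFP fluorescence ratio · Benchmarks – DMSO wells and RFP-L50D-GFP cells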
# NR2E3 ag-2 = activates human NR2E3 receptor; AID 602229; 360,000 compounds, 0.35% hits; Q9Y5X4; inhibition of corepressor binding, % at 3.98 µM; CHO-S Gal4-NCOR/VP16-NR2E3 two-hybrid, luciferase;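 active means inhibition above the mean of all tested compounds plus 3 SD, cut at about 70% in these data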;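 further: 0% = DMSO with NR2E3 transfected cells and 100% = cells lacking NR2E3 construct; higher means lower luciferase signal from less NR2E3 corepressor binding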
# Rev-erbA mod = Rev-erb alpha (human) modulation; AID 1259318; P20393; activity, % at 10 µM; 370,000 compounds, 0.79% hits; Rev-erbα–FITC-DNA binding, fluorescence polarization, 90 min;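 active means activity above about 14%, limit read from the data; passing the limit was not always enough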;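 further: 0% = DMSO wells with 35 nM protein and 100% = DMSO wells with 750 nM protein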
# Target sequence (P20393 whole entry, looked up): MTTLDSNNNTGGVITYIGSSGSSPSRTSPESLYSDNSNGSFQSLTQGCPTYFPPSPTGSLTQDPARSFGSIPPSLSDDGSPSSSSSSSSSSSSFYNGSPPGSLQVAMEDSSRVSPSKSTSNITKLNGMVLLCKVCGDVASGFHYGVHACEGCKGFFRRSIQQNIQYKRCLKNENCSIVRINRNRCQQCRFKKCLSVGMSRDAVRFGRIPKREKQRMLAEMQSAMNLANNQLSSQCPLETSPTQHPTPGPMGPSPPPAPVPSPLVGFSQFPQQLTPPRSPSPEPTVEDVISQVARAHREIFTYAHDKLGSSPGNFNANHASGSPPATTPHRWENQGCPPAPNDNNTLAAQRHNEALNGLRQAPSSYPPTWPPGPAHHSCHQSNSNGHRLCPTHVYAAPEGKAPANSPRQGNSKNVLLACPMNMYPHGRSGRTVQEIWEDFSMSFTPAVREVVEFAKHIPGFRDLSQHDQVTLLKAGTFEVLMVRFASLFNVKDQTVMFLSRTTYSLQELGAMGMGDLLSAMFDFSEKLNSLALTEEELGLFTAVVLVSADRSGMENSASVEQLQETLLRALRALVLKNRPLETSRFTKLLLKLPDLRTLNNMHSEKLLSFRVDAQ
# PG9 binder = binds the HIV-1 gp120 antibody PG9; TR-FRET gp120-PG9 antibody binding; 360,000 compounds, 0.43% hits; inhibition, % at 6.7 µM; in the data active means inhibition above about 8.5%
# NR1D1 mod conf = confirmation of modulators of human Rev-erb alpha DNA binding. shares compounds with Rev-erbA mod. Rev-erb alpha FITC-DNA binding, fluorescence polarization, 90 min. activation, % at 25 µM. 3,000 compounds, 61% hits. AID 1259319;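 active means activation at or above a set limit, or at least 3 SD above the negative control mean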;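 further: 0% = 35 nM protein with DMSO and 100% = 750 nM protein high control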
# RORg DNA counter = affects RORgamma DNA binding in a Rev-erb alpha counter-screen; shares compounds with Rev-erbA mod; purified RORgamma protein-FITC-DNA binding, fluorescence polarization; IC50, µM; 910 compounds, 8% hits; AID 1259320;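 active means Compounds whose fitted half-maximal concentration for disrupting protein-DNA binding is below 10 micromolar; the record names Rev-erb in its text, so the target is in doubt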
# Active calls of the source: *; i = inactive; nt = not tested or not shown. Hits are enriched below; roughly 1.9% of the tested compounds scored in any of these assays.
SMILES,SKN-1 block,NR2E3 ag-1,MT1-MMP act inh,NR2E3 ag-2,Rev-erbA mod,PG9 binder,NR1D1 mod conf,others
Cc1ccc(/C=C/c2ccc(N(C)C)cc2)[n+](C)c1,50,-11,-126,-14,37*,-20,50*,RORg DNA counter=i
N#Cc1nnn2c1nc(N)c1c(Cl)cccc12,3,nt,1,-29,37*,-1,15*,
CSc1nc2ccc(NS(=O)(=O)c3c(Cl)cccc3Cl)cc2s1,3,-2,-3,-5,-4,-1,nt,
CN1C2=N[C@H](c3ccccc3)CC(=O)N2/C(=C\c2ccccc2)C1Cc1ccccc1 (stereo partly specified),nt,nt,nt,nt,2,nt,nt,
CC(=O)c1cc(NC(=O)c2ccc(Cl)cc2)c(=O)oc1/C=C/N(C)C,-11,-3,-56,-6,26*,-10,29*,
O=S(=O)(Nc1ccccc1O)c1ccc(-c2ccccc2)cc1,12,3,1,0,-2,1,nt,
COc1ccc(-c2cc3c(=O)n(CC(=O)Nc4ccc(C(C)=O)cc4)ncn3n2)cc1,10,0,-1,-20,34*,-2,41*,RORg DNA counter=>40
O=C(O)c1ccc(N=NNc2cccc([N+](=O)[O-])c2)cc1,8,1,0,-113,8,-3,nt,
COc1ccc(NC(=O)C2CCN(S(=O)(=O)c3ccc4c(c3)NC(=O)C(C)S4)CC2)cc1 (stereo unspecified),-4,0,-2,4,-2,0,nt,
Cc1ccc(N=Nc2c(C)[nH]n(C(N)=S)c2=O)cc1C,-4,-2,13,15,1,-3,nt,
Cc1cccc(N2CCN(C(=O)CCCn3c(=S)[nH]c4cc5c(cc4c3=O)OCO5)CC2)c1C,8,0,2,3,24*,5,20*,
N#C/C(=C/c1ccc(N2CCOCC2)o1)C(=O)Nc1ccccc1,14,nt,-128,-134,53*,-16,26*,
CCOc1ccc(-n2cc(C(=O)Nc3cccc(C)n3)c3cc(OC)c(OC)cc3c2=O)cc1,-15,0,-4,3,35*,1,12,
COc1ccc(S(=O)(=O)NC(=O)C2(C)CCN2C(=O)CCC2CCCC2)cc1OC (stereo unspecified),22,nt,-4,6,1,-2,nt,
Cc1ccc(NC(=O)c2ccc3nsnc3c2)c(Cl)c1,9,-6,-1,-155,27*,-4,16,
N=C1C(c2nc3ccccc3s2)=C(O)CN1C1CCCCC1,13,1,-1,-32,20*,-2,11,
O=C(COc1ccc(Cl)cc1)Nc1cccc(-c2ccc(N3CCOCC3)nn2)c1,3,1,11,-83,20*,5,12,
O=C1N[C@@H](Cc2ccccc2)C(=O)N2[C@H]1CSCCS2(=O)=O,nt,nt,nt,nt,-4,-1,nt,
CN(CC(=O)Nc1cccc(F)c1)C(=O)c1ccc(-c2cccc(C(F)(F)F)c2)o1,20,-1,-4,-13,-1,-2,nt,
C=CCN=C1NC(c2ccccc2)C(C(=O)OC)=C(C)N1Cc1ccccc1C(F)(F)F (stereo unspecified),nt,nt,nt,nt,2,0,nt,
COc1cc2c(c3c1c(=O)c1ccccc1n3C)C=CC(C)(C)O2,nt,nt,nt,nt,-1,0,nt,
CCOc1ccc(-n2c(SCC(=O)Nc3cccc4ccccc34)nnc2-c2cccs2)cc1,nt,nt,nt,nt,-3,nt,nt,
COc1ccc(C(=O)N=c2sc3ccccc3n2C)cc1,16,2,-8,-157,52*,2,23*,
CC[n+]1ccc(/C=C/c2c[nH]c3ccccc23)cc1,-26,0,-212,4,134*,-9,131*,RORg DNA counter=>40
Brc1nc(-c2ccccc2)nc(-c2ccccc2)c1Br,-9,5,-4,-24,65*,0,685*,RORg DNA counter=i
